{"source": "ChEMBL document CHEMBL1126150", "about": "“New kappa-receptor agonists based upon a 2-[(alkylamino)methyl]piperidine nucleus” (J Med Chem, 1992)", "key": {"[1]": {"tested_on": "Mus musculus", "assay": "Antinociceptive activity was determined using the mouse acetylcholine-induced abdominal constriction test followed by subcutaneous administration", "type": "functional", "details": "Abdomen, sc", "method_in_brief": "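Mice received each compound by subcutaneous injection and were scored in the acetylcholine-induced abdominal constriction test. An ED50 in mg/kg was determined for each compound.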"}, "[2]": {"target": "T1, Kappa-type opioid receptor (Homo sapiens, UniProt P41145)", "T1 sequence (P41145 whole entry)": "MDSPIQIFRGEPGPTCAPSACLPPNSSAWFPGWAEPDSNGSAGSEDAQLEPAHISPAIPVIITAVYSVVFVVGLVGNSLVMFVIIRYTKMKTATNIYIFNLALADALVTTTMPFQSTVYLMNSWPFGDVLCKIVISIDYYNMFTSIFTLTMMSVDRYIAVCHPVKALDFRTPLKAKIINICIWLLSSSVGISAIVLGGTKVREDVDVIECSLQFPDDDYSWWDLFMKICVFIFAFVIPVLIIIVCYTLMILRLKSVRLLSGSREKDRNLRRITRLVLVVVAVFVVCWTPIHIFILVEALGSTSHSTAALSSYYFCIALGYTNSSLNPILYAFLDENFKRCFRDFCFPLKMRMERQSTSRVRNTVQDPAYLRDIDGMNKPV", "assay": "Opioid receptor kappa 1 agonist potency in vitro using rabbit vas deferens(LVD) preparation", "type": "functional, Oryctolagus cuniculus", "details": "target entry is the homologue from another species", "method_in_brief": "(§1)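 Isolated rabbit vas deferens (LVD) was used as an in vitro kappa-agonist bioassay. Potency is given as an IC50 in nM, the mean of two independent determinations, with individual values typically within ±10% of the mean. Compounds were tested as racemates.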"}, "[3]": {"target": "Kappa-type opioid receptor (Cavia porcellus) (UniProt P41144)", "sequence (P41144 whole entry)": "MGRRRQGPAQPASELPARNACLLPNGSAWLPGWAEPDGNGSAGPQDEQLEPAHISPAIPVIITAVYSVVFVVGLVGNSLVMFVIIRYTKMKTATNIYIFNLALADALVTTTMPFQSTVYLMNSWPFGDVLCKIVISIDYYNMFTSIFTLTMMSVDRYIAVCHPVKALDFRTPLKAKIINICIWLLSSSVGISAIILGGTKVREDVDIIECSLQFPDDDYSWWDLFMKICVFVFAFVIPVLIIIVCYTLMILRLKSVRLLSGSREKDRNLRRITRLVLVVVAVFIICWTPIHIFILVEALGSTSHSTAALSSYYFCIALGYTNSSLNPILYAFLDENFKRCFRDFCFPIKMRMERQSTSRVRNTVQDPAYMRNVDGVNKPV", "assay": "pKa value was measured against opioid receptor kappa", "method_in_brief": "(§2)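 pKa was found by titration of the compound at a sample concentration of 0.002 M in 10% methanol-water solvent.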"}, "[4]": {"target": "T1, Kappa-type opioid receptor", "assay": "Opioid receptor kappa agonist potency in vitro using rabbit vas deferens(LVD) preparation", "type": "functional, Oryctolagus cuniculus", "details": "target entry is the homologue from another species", "method_in_brief": "as §1"}, "[5]": {"target": "Kappa-type opioid receptor (Cavia porcellus) (UniProt P41144)", "assay": "pKa value was measured against Opioid receptor kappa 1", "method_in_brief": "as §2"}, "[6]": {"target": "Kappa-type opioid receptor (Cavia porcellus) (UniProt P41144)", "assay": "pKa value was measured against kOpioid receptor kappa 1", "method_in_brief": "as §2"}, "[7]": {"target": "T1, Kappa-type opioid receptor", "assay": "Kappa-opioid receptor agonist potency in vitro using rabbit vas deferens(LVD) preparation", "type": "functional, Oryctolagus cuniculus", "details": "target entry is the homologue from another species", "method_in_brief": "as §1"}}}
{"smiles": "O=C(Cc1ccc(Cl)c(Cl)c1)N1CCC2(CC1CN1CCCC1)OCCO2", "note": "(stereo unspecified)", "values": [{"measurement": "ED50", "setting": "[1]", "result": 0.001, "unit": "mg/kg"}]}
{"smiles": "O=C(Cc1ccc(Cl)c(Cl)c1)N1CCCCC1CN1CC=CC1", "note": "(stereo unspecified)", "values": [{"measurement": "ED50", "setting": "[1]", "result": 0.04, "unit": "mg/kg"}, {"measurement": "IC50", "setting": "[2]", "result": 3.5, "unit": "nM"}]}
{"smiles": "O=C(Cc1ccc(Cl)c(Cl)c1)N1CCCCC1CN1CCC2(CC1)OCCO2", "note": "(stereo unspecified)", "values": [{"measurement": "ED50", "setting": "[1]", "result": "> 10", "unit": "mg/kg"}]}
{"smiles": "O=C(Cc1ccc(Cl)c(Cl)c1)N1CCCCC1CN1CCC(O)C1", "note": "(stereo unspecified)", "values": [{"measurement": "ED50", "setting": "[1]", "result": 0.01, "unit": "mg/kg"}, {"measurement": "pKa", "setting": "[3]", "result": 8.1}]}
{"smiles": "COC(=O)[C@@H]1CCC[C@@H](CN2CCCC2)N1C(=O)Cc1ccc(Cl)c(Cl)c1", "values": [{"measurement": "ED50", "setting": "[1]", "result": 0.43, "unit": "mg/kg"}]}
{"smiles": "O=C1CCN(CC2CCCCN2C(=O)Cc2ccc(Cl)c(Cl)c2)CC1", "note": "(stereo unspecified)", "values": [{"measurement": "ED50", "setting": "[1]", "result": "> 10", "unit": "mg/kg"}]}
{"smiles": "N#C/C=C1\\CCN(CC2CCCCN2C(=O)Cc2ccc(Cl)c(Cl)c2)C1", "note": "(stereo unspecified)", "values": [{"measurement": "ED50", "setting": "[1]", "result": "> 10", "unit": "mg/kg"}, {"measurement": "IC50", "setting": "[2]", "result": 690, "unit": "nM"}]}
{"smiles": "O=C(Cc1ccc(Cl)c(Cl)c1)N1CCCCC1CN1CC=CCC1", "note": "(stereo unspecified)", "values": [{"measurement": "ED50", "setting": "[1]", "result": 0.009, "unit": "mg/kg"}]}
{"smiles": "C[C@H]1CCC[C@@H](CN2CCCC2)N1C(=O)Cc1ccc(Cl)c(Cl)c1", "values": [{"measurement": "ED50", "setting": "[1]", "result": 0.034, "unit": "mg/kg"}]}
{"smiles": "O=C(Cc1ccc(Cl)c(Cl)c1)N1CCC[C@@H](O)[C@H]1CN1CCCC1", "values": [{"measurement": "ED50", "setting": "[1]", "result": 1.7, "unit": "mg/kg"}]}
{"smiles": "O=C1CC[C@@H](CN2CCCC2)N(C(=O)Cc2ccc(Cl)c(Cl)c2)C1", "values": [{"measurement": "ED50", "setting": "[1]", "result": 0.91, "unit": "mg/kg"}]}
{"smiles": "O=C(Cc1ccc(Cl)c(Cl)c1)N1[C@@H](CO)CCC[C@H]1CN1CCCC1", "values": [{"measurement": "IC50", "setting": "[4]", "result": 2200, "unit": "nM"}]}
{"smiles": "N#C/C=C1/CCN(CC2CCCCN2C(=O)Cc2ccc(Cl)c(Cl)c2)C1", "note": "(stereo unspecified)", "values": [{"measurement": "ED50", "setting": "[1]", "result": 0.19, "unit": "mg/kg"}, {"measurement": "IC50", "setting": "[2]", "result": 0.12, "unit": "nM"}]}
{"smiles": "COC(=O)[C@@H]1CCN(C(=O)Cc2ccc(Cl)c(Cl)c2)[C@H](CN2CCCC2)C1", "values": [{"measurement": "ED50", "setting": "[1]", "result": "> 10", "unit": "mg/kg"}]}
{"smiles": "O=C1CCN(CC2CCCCN2C(=O)Cc2ccc(Cl)c(Cl)c2)C1", "note": "(stereo unspecified)", "values": [{"measurement": "ED50", "setting": "[1]", "result": 0.06, "unit": "mg/kg"}, {"measurement": "pKa", "setting": "[5]", "result": 5.3}, {"measurement": "IC50", "setting": "[2]", "result": 0.2, "unit": "nM"}]}
{"smiles": "O=C(Cc1ccc(Cl)c(Cl)c1)N1CCC2(CC1CN1CCCC1)SCCS2", "note": "(stereo unspecified)", "values": [{"measurement": "ED50", "setting": "[1]", "result": 0.025, "unit": "mg/kg"}]}
{"smiles": "O=C1CCN(C(=O)Cc2ccc(Cl)c(Cl)c2)C(CN2CCCC2)C1", "note": "(stereo unspecified)", "values": [{"measurement": "ED50", "setting": "[1]", "result": 0.018, "unit": "mg/kg"}]}
{"smiles": "O=C(Cc1ccc(Cl)c(Cl)c1)N1CCCCC1CN1CCCO1", "note": "(stereo unspecified)", "values": [{"measurement": "ED50", "setting": "[1]", "result": 0.38, "unit": "mg/kg"}]}
{"smiles": "COC(=O)C1=CCCN(CC2CCCCN2C(=O)Cc2ccc(Cl)c(Cl)c2)C1", "note": "(stereo unspecified)", "values": [{"measurement": "ED50", "setting": "[1]", "result": 0.41, "unit": "mg/kg"}]}
{"smiles": "O=C1CCCN(C(=O)Cc2ccc(Cl)c(Cl)c2)C1CN1CCCC1", "note": "(stereo unspecified)", "values": [{"measurement": "ED50", "setting": "[1]", "result": 3.4, "unit": "mg/kg"}]}
{"smiles": "O=C(Cc1ccc(Cl)c(Cl)c1)N1CCCCC1CN1CCCCC1", "note": "(stereo unspecified)", "values": [{"measurement": "ED50", "setting": "[1]", "result": 0.24, "unit": "mg/kg"}]}
{"smiles": "O=C(Cc1ccc(Cl)c(Cl)c1)N1CC2(CC[C@H]1CN1CCCC1)OCCO2", "values": [{"measurement": "ED50", "setting": "[1]", "result": 1.1, "unit": "mg/kg"}]}
{"smiles": "O=C(Cc1ccc(Cl)c(Cl)c1)N1CCCCC1CN1CCCC1", "note": "(stereo unspecified)", "values": [{"measurement": "ED50", "setting": "[1]", "result": 0.03, "unit": "mg/kg"}, {"measurement": "pKa", "setting": "[6]", "result": 9}, {"measurement": "IC50", "setting": "[7]", "result": 11, "unit": "nM"}]}
{"smiles": "COC(=O)/C=C1/CCN(CC2CCCCN2C(=O)Cc2ccc(Cl)c(Cl)c2)C1", "note": "(stereo unspecified)", "values": [{"measurement": "ED50", "setting": "[1]", "result": 0.07, "unit": "mg/kg"}]}
{"smiles": "C[C@@H]1CCC[C@@H](CN2CCCC2)N1C(=O)Cc1ccc(Cl)c(Cl)c1", "values": [{"measurement": "ED50", "setting": "[1]", "result": 0.4, "unit": "mg/kg"}]}
{"smiles": "C=C1CCN(CC2CCCCN2C(=O)Cc2ccc(Cl)c(Cl)c2)CC1", "note": "(stereo unspecified)", "values": [{"measurement": "IC50", "setting": "[2]", "result": 550, "unit": "nM"}]}
{"smiles": "NC(=O)[C@@H]1CCN(C(=O)Cc2ccc(Cl)c(Cl)c2)[C@H](CN2CCCC2)C1", "values": [{"measurement": "ED50", "setting": "[1]", "result": "> 10", "unit": "mg/kg"}]}
{"smiles": "CN(C)CC1CCCCN1C(=O)Cc1ccc(Cl)c(Cl)c1", "note": "(stereo unspecified)", "values": [{"measurement": "ED50", "setting": "[1]", "result": 0.064, "unit": "mg/kg"}, {"measurement": "IC50", "setting": "[2]", "result": 102, "unit": "nM"}]}
{"smiles": "O=C(Cc1ccc(Cl)c(Cl)c1)N1CC[C@@H](O)C[C@H]1CN1CCCC1", "values": [{"measurement": "ED50", "setting": "[1]", "result": 0.27, "unit": "mg/kg"}, {"measurement": "IC50", "setting": "[2]", "result": 120, "unit": "nM"}]}
{"smiles": "O=C(Cc1ccc(Cl)c(Cl)c1)N1CCC[C@H](O)[C@H]1CN1CCCC1", "values": [{"measurement": "ED50", "setting": "[1]", "result": 3.6, "unit": "mg/kg"}]}
{"smiles": "C=CCC1(CN2CCCC2)CCCCN1C(=O)Cc1ccc(Cl)c(Cl)c1", "note": "(stereo unspecified)", "values": [{"measurement": "ED50", "setting": "[1]", "result": 2.4, "unit": "mg/kg"}]}
{"smiles": "C=C1CCN(CC2CCCCN2C(=O)Cc2ccc(Cl)c(Cl)c2)C1", "note": "(stereo unspecified)", "values": [{"measurement": "ED50", "setting": "[1]", "result": 0.05, "unit": "mg/kg"}, {"measurement": "pKa", "setting": "[3]", "result": 7.7}]}
{"smiles": "O=C(Cc1ccc(Cl)c(Cl)c1)N1CC[C@H](O)C[C@H]1CN1CCCC1", "values": [{"measurement": "ED50", "setting": "[1]", "result": 1.4, "unit": "mg/kg"}]}
{"smiles": "C=C1CCCN(C(=O)Cc2ccc(Cl)c(Cl)c2)C1CN1CCCC1", "note": "(stereo unspecified)", "values": [{"measurement": "ED50", "setting": "[1]", "result": 0.11, "unit": "mg/kg"}]}
{"smiles": "COC(=O)/C=C1\\CCN(CC2CCCCN2C(=O)Cc2ccc(Cl)c(Cl)c2)C1", "note": "(stereo unspecified)", "values": [{"measurement": "ED50", "setting": "[1]", "result": 6.6, "unit": "mg/kg"}]}
